Measured values reported in ChEMBL document CHEMBL3588757, “Structure-based design, synthesis and biological testing of piperazine-linked bis-epipodophyllotoxin etoposide analogs” (Bioorg Med Chem, 2015).

How the values were obtained:
Format in all cases: functional
[1] = tested on: RPMI-8226; assay: Cytotoxicity against human RPMI8226 cells by SRB assay
In short: (§1)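 NCI-60 panel screen; 5-dose testing giving GI50 per cell line, plus a single 10 µM one-dose test. Method details not given beyond the NCI screen.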

[2] = tested on: LOX IMVI; assay: Cytotoxicity against human LOXIMVI cells assessed as cell growth at 5 uM by SRB assay; settings: read-out: Activity
[3] = tested on: ACHN; assay: Cytotoxicity against human ACHN cells by SRB assay
[4] = tested on: SK-OV-3; assay: Cytotoxicity against human SKOV3 cells assessed as cell growth at 0.005 uM by SRB assay; settings: read-out: Activity
[5] = tested on: HOP-92; assay: Cytotoxicity against human HOP92 cells assessed as cell growth at 5 uM by SRB assay; settings: read-out: Activity
In short: (§2)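 Measured in the NCI-60 human tumour cell line panel using five-dose testing. Growth was recorded at each dose for each cell line, and a GI50 was derived for each line.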

[6] = tested on: SF-268; assay: Cytotoxicity against human SF268 cells assessed as cell growth at 0.5 uM by SRB assay; settings: read-out: Activity
[7] = tested on: BT-549; assay: Cytotoxicity against human BT549 cells assessed as cell growth at 0.5 uM by SRB assay; settings: read-out: Activity
[8] = tested on: SK-OV-3; assay: Cytotoxicity against human SKOV3 cells assessed as cell growth at 5 uM by SRB assay; settings: read-out: Activity
[9] = tested on: SR; assay: Cytotoxicity against human SR cells assessed as cell growth at 50 uM by SRB assay; settings: read-out: Activity
[10] = tested on: CCRF-CEM; assay: Cytotoxicity against human CCRF-CEM cells assessed as cell growth at 0.5 uM by SRB assay; settings: read-out: Activity
[11] = tested on: SF-295; assay: Cytotoxicity against human SF295 cells assessed as cell growth at 0.005 uM by SRB assay; settings: read-out: Activity
[12] = tested on: MCF7; assay: Cytotoxicity against human MCF7 cells assessed as cell growth at 5 uM by SRB assay; settings: read-out: Activity
[13] = tested on: MDA-MB-231; assay: Cytotoxicity against human MDA-MB-231/ATCC cells by SRB assay; in short: as §1
[14] = Cytotoxicity against human Hs578T cells by SRB assay; settings: Hs-578T; in short: as §2
[15] = tested on: BT-549; assay: Cytotoxicity against human BT549 cells by SRB assay
[16] = tested on: SK-MEL-5; assay: Cytotoxicity against human SK-MEL-5 cells assessed as cell growth at 0.5 uM by SRB assay; settings: read-out: Activity
[17] = tested on: SF-295; assay: Cytotoxicity against human SF295 cells by SRB assay; in short: as §1
[18] = tested on: PC-3; assay: Cytotoxicity against human PC3 cells assessed as cell growth at 5 uM by SRB assay; settings: read-out: Activity
[19] = tested on: IGROV-1; assay: Cytotoxicity against human IGROV1 cells assessed as cell growth at 5 uM by SRB assay; settings: read-out: Activity
[20] = tested on: UACC-257; assay: Cytotoxicity against human UACC257 cells by SRB assay; in short: as §1
[21] = tested on: SF-268; assay: Cytotoxicity against human SF268 cells assessed as cell growth at 0.005 uM by SRB assay; settings: read-out: Activity
[22] = tested on: SW-620; assay: Cytotoxicity against human SW620 cells by SRB assay; in short: as §1
[23] = tested on: ACHN; assay: Cytotoxicity against human ACHN cells assessed as cell growth at 0.05 uM by SRB assay; settings: read-out: Activity
[24] = tested on: MDA-MB-468; assay: Cytotoxicity against human MDA-MB-468 cells assessed as cell growth at 50 uM by SRB assay; settings: read-out: Activity
[25] = tested on: MDA-MB-435; assay: Cytotoxicity against human MDA-MB-435 cells assessed as cell growth at 50 uM by SRB assay; settings: read-out: Activity
[26] = tested on: RXF 393; assay: Cytotoxicity against human RXF393 cells assessed as cell growth at 50 uM by SRB assay; settings: read-out: Activity
[27] = tested on: PC-3; assay: Cytotoxicity against human PC3 cells by SRB assay; in short: as §1
[28] = tested on: HCT-15; assay: Cytotoxicity against human HCT15 cells assessed as cell growth at 5 uM by SRB assay; settings: read-out: Activity; in short: as §2
[29] = tested on: MDA-MB-435; assay: Cytotoxicity against human MDA-MB-435 cells assessed as cell growth at 0.005 uM by SRB assay; settings: read-out: Activity
[30] = tested on: OVCAR-3; assay: Cytotoxicity against human OVCAR3 cells assessed as cell growth at 0.05 uM by SRB assay; settings: read-out: Activity
[31] = tested on: M14; assay: Cytotoxicity against human M14 cells assessed as cell growth at 50 uM by SRB assay; settings: read-out: Activity
[32] = tested on: UACC-257; assay: Cytotoxicity against human UACC257 cells assessed as cell growth at 0.05 uM by SRB assay; settings: read-out: Activity
[33] = tested on: NCI-H226; assay: Cytotoxicity against human NCI-H226 cells assessed as cell growth at 0.005 uM by SRB assay; settings: read-out: Activity
[34] = tested on: U-251; assay: Cytotoxicity against human U251 cells assessed as cell growth at 5 uM by SRB assay; settings: read-out: Activity
[35] = tested on: NCI-H522; assay: Cytotoxicity against human NCI-H522 cells assessed as cell growth at 50 uM by SRB assay; settings: read-out: Activity
[36] = tested on: OVCAR-8; assay: Cytotoxicity against human OVCAR8 cells assessed as cell growth at 50 uM by SRB assay; settings: read-out: Activity
[37] = tested on: SW-620; assay: Cytotoxicity against human SW620 cells assessed as cell growth at 5 uM by SRB assay; settings: read-out: Activity
[38] = Cytotoxicity against human NCI-ADR-RES cells assessed as cell growth at 0.005 uM by SRB assay; settings: read-out: Activity
[39] = read-out: LC50 (the source's name)
[40] = read-out: pLC50 (the source's name) (converted)

COc1cc([C@@H]2c3cc4c(cc3[C@@H](NC(=O)CN3CCN(CCCCCCN5CCN(CC(=O)N[C@@H]6c7cc8c(cc7[C@@H](c7cc(OC)c(O)c(OC)c7)[C@H]7C(=O)OC[C@@H]76)OCO8)CC5)CC3)[C@H]3COC(=O)[C@H]23)OCO4)cc(OC)c1O
GI50 ([1]; read-out: GI50): 0.89 µM | CC50 [1, 39]: > 50 µM | TGI ([1]; read-out: TGI): 4.9 µM | GI50 ([1]; read-out: pGI50 (converted)): 0.891 µM | CC50 [1, 40]: > 50.1 µM | TGI ([1]; read-out: pTGI (converted)): 4.9 µM | growth at 5 µM [2]: 23% | GI50 ([3]; read-out: GI50): 22.3 µM | CC50 [3, 39]: > 50 µM | TGI ([3]; read-out: TGI): > 50 µM | GI50 ([3]; read-out: pGI50 (converted)): 22.4 µM | CC50 [3, 40]: > 50.1 µM | TGI ([3]; read-out: pTGI (converted)): > 50.1 µM | growth at 0.005 µM [4]: 104% | growth at 5 µM [5]: 30% | growth at 0.5 µM [6]: 74% | growth at 0.5 µM [7]: 62% | growth at 5 µM [8]: 44% | growth at 50 µM [9]: 1% | growth at 0.5 µM [10]: 31% | growth at 0.005 µM [11]: 90% | growth at 5 µM [12]: 12% | GI50 ([13]; read-out: GI50): 13.6 µM | CC50 [13, 39]: > 50 µM | TGI ([13]; read-out: TGI): > 50 µM | GI50 ([13]; read-out: pGI50 (converted)): 13.5 µM | CC50 [13, 40]: > 50.1 µM | TGI ([13]; read-out: pTGI (converted)): > 50.1 µM | GI50 ([14]; read-out: GI50): 8.93 µM | CC50 [14, 39]: > 50 µM | TGI ([14]; read-out: TGI): > 50 µM | GI50 ([14]; read-out: pGI50 (converted)): 8.91 µM | CC50 [14, 40]: > 50.1 µM | TGI ([14]; read-out: pTGI (converted)): > 50.1 µM | GI50 ([15]; read-out: GI50): 0.757 µM | CC50 [15, 39]: > 50 µM | TGI ([15]; read-out: TGI): 4.24 µM | GI50 ([15]; read-out: pGI50 (converted)): 0.759 µM | CC50 [15, 40]: > 50.1 µM | TGI ([15]; read-out: pTGI (converted)): 4.27 µM | growth at 0.5 µM [16]: 85% | GI50 ([17]; read-out: GI50): 4.92 µM | CC50 [17, 39]: > 50 µM | TGI ([17]; read-out: TGI): > 50 µM | GI50 ([17]; read-out: pGI50 (converted)): 4.9 µM | CC50 [17, 40]: > 50.1 µM | TGI ([17]; read-out: pTGI (converted)): > 50.1 µM | growth at 5 µM [18]: 54% | growth at 5 µM [19]: 74% | GI50 ([20]; read-out: GI50): 18.9 µM | CC50 [20, 39]: > 50 µM | TGI ([20]; read-out: TGI): > 50 µM | GI50 ([20]; read-out: pGI50 (converted)): 19.1 µM | CC50 [20, 40]: > 50.1 µM | TGI ([20]; read-out: pTGI (converted)): > 50.1 µM | growth at 0.005 µM [21]: 97% | GI50 ([22]; read-out: GI50): 1.6 µM | CC50 [22, 39]: > 50 µM | TGI ([22]; read-out: TGI): > 50 µM | GI50 ([22]; read-out: pGI50 (converted)): 1.58 µM | CC50 [22, 40]: > 50.1 µM | TGI ([22]; read-out: pTGI (converted)): > 50.1 µM | growth at 0.05 µM [23]: 98% | growth at 50 µM [24]: -33% | growth at 50 µM [25]: 17% | growth at 50 µM [26]: 7% | GI50 ([27]; read-out: GI50): 6.87 µM | CC50 [27, 39]: > 50 µM | TGI ([27]; read-out: TGI): > 50 µM | GI50 ([27]; read-out: pGI50 (converted)): 6.92 µM | CC50 [27, 40]: > 50.1 µM | TGI ([27]; read-out: pTGI (converted)): > 50.1 µM | growth at 5 µM [28]: 82% | growth at 0.005 µM [29]: 91% | growth at 0.05 µM [30]: 108% | growth at 50 µM [31]: -19% | growth at 0.05 µM [32]: 113% | growth at 0.005 µM [33]: 92% | growth at 5 µM [34]: 23% | growth at 50 µM [35]: -16% | growth at 50 µM [36]: 43% | growth at 5 µM [37]: 37% | growth at 0.005 µM [38]: 104%
